In the library only some 5.7% were active in any assay of this set; here they are far more common.
CSC inhib – cancer stem cell inhibition; cancer stem cell-like cells viability, luminescence; actives 1.1% (n = 300,000); inhibition, % at 7.5 µM; in the data active means inhibition above about 75%; inconclusive means no clear call, values can overlap the other calls; tested in HMLE shEcad cells
SKKanGAS inh – blocks kanamycin growth of S. pyogenes SKKanGAS strain. inhibition, % at 7.5 µM. actives 1.3% (n = 300,000). BacTiter-Glo, 6 h;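 active means mean replicate score, as percent of positive control median, at least 50; inconclusive means mean below 50 but one replicate at or above 50; inactive means mean and every replicate below 50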;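 further: strain carries kanamycin resistance gene driven by streptokinase promoter and grows in 40 µg/ml kanamycin; loss of luminescence reflects streptokinase promoter inhibition or plain growth inhibition; 0% = median of DMSO wells and 100% = positive control at its reference dose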
Mdm2-MdmX inh – disrupts the human Mdm2-MdmX interaction. O15151+Q00987. SaOS-2 split-luciferase Mdm2/MdmX complementation, luminescence. inhibition, % at 8 µM. actives 3% (n = 330,000);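 active means inhibition of at least 50% at 8 µM in the primary screen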
Target sequence (O15151 whole entry, looked up): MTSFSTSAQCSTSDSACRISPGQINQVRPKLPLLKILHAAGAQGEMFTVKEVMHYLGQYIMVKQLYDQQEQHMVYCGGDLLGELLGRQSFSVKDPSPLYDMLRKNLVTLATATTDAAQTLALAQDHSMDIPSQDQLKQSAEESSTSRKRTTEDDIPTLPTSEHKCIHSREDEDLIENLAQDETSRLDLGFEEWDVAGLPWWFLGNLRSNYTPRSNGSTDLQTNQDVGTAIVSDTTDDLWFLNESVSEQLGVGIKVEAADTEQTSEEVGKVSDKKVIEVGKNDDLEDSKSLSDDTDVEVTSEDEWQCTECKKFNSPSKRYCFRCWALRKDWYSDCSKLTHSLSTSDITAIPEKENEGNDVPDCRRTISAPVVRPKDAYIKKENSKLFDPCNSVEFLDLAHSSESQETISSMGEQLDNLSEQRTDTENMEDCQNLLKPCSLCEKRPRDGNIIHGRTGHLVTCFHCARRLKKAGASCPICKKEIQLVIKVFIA
Target sequence (Q00987 whole entry, looked up): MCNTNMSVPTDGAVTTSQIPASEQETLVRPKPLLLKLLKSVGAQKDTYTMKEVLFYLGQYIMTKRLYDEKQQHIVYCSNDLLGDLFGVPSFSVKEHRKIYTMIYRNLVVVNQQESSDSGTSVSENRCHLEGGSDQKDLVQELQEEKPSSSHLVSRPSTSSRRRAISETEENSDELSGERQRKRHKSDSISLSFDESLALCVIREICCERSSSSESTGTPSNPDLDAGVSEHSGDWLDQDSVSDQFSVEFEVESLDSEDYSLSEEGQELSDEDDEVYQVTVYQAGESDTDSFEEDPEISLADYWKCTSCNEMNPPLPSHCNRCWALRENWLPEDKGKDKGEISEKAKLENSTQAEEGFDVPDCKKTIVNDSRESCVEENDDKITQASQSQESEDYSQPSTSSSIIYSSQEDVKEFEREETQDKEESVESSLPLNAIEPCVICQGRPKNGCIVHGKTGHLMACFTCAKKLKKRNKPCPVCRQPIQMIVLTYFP
Calb FLC – affects C. albicans growth with fluconazole | C. albicans CaCi-2 (fluconazole-resistant clinical isolate) + fluconazole, Alamar Blue growth, 48 h | growth inhibition, % (concentration not given with the values) | actives 0.57% (n = 300,000);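 active means growth inhibition above about 58% in most replicates, limit read from the data, passing the limit was not always enough; inconclusive means exactly half the replicates above a set limit; inactive means most replicates below a set limit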;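 further: all wells also contain fluconazole at 8 µg/ml as a sub-toxic cotreatment; 0% = median of DMSO wells and 100% = median of geldanamycin control wells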
Beta cell apopt – beta cell apoptosis inhibition; protection from apoptosis, % (no concentration beside the values); INS-1E cytokine-induced death, ATP luminescence, 48 h; percent of positive-control rescue, neutral wells zero; actives 0.8% (n = 300,000); AID 435005;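 active means Every replicate reaches about 75%, or at least half do and their mean reaches it too, limit read from the data; inconclusive means At least half of replicates reach the limit but their mean does not; inactive means Under half of replicates reach the limit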;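 further: 0% = cytokine-treated negative control wells and 100% = positive control rescue; higher means more ATP so stronger rescue from cytokine killing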
T cruzi repl – T. cruzi replication inhibition; T. cruzi beta-gal in NIH3T3, luminescence, 90 h; inhibition, % (no concentration beside the values); actives 1.4% (n = 300,000); AID 1885;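 active means mean inhibition across valid replicates above about 55%, limit read from the data; inconclusive means mean below that limit but half or more replicates reach it; inactive means mean below it, under half of replicates reach it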;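 further: signal also drops with host cell toxicity which is not excluded here; 0% = plate median of DMSO wells and 100% = zero luminescence signal; higher percent means less beta-gal luminescence so fewer parasites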
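Assay system: NIH/3T3 fibroblasts plus reporter T. cruzi. Amount: NIH/3T3 cells, 5,000 per well. Buffer or medium: DMEM, 2% fetal bovine serum. Doses: compound pinned at 50 nL/well, DMSO. Schedule: ≥90 h infection period, 3 h prior cell attachment. Signal: luminescent β-galactosidase signal after 60 min lysis. Read-out: parasite load inhibition, %.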
Mdm2 MdmX conf – confirmation of human Mdm2/MdmX interaction inhibitors | shares compounds with Mdm2-MdmX inh | Mdm2-MdmX binding, luminescent assay | inhibition, % at 8 µM | actives 55% (n = 10,000) | AID 489028; in the data active means inhibition above about 40%
FLuc counter – full-length luciferase inhibition in Mdm2/MdmX counter-screen. shares compounds with Mdm2-MdmX inh. SaOS-2 full-length luciferase counterscreen, luminescence. inhibition, % at 8 µM. actives 77% (n = 6,200). AID 504607;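 active means mean inhibition at 8 µM reaching about 37%, which flags the compound as non-specific, limit read from the data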;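 further: p53-null SaOS-2 cells with luciferase driven by a doxycycline-inducible promoter; compound on cells about two nights before reading with doxycycline added after day one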
Starred values were filed as active, the others as inactive; ? = inconclusive; · = no result shown; + = active, no number.

SMILES	CSC inhib	SKKanGAS inh	Mdm2-MdmX inh	Calb FLC	Beta cell apopt	T cruzi repl	Mdm2 MdmX conf	FLuc counter
CCOC(=O)C1CCCN(C(=O)c2cc(CN3C(=O)c4ccccc4C3=O)ccc2OC)C1 (stereo not drawn)	-11	-3	-1	1	2	-27	·	·
CCc1cccc(NS(=O)(=O)c2c(C)nc3sc(CC)nn3c2=O)c1	6	·	53*	·	-8	·	2	·
Clc1ncnc2scc(C3COc4ccccc4O3)c12 (stereo not drawn)	-5	23	52*	-8	-2	10	16	·
CCN1CCN(c2cc(C)c3cc(NC(=O)c4ccc(C)c(C)c4)ccc3n2)CC1	30	2	67*	3	3	44	16	·
COc1cccc(C2C3=C(N=c4s/c(=C\c5cccc(O)c5)c(=O)n42)c2ccccc2CC3)c1OC (stereo not drawn)	91*	?	68*	22	3	20	11	·
Cc1ccc(NCc2nnc(SCC(=O)c3ccc4c(c3)OCCO4)o2)c(C)c1	·	3	57*	5	·	8	7	·
COc1cccc(/C=N/NC(=O)Cn2nc([N+](=O)[O-])cc2C)c1	18	1	-24	1	1	6	·	·
COc1ccccc1N1CCN(C(=O)c2ccc3c(c2)CCN3S(C)(=O)=O)CC1	·	-3	14	-5	·	-7	·	·
CCn1c(SCC(=O)N2CCOCC2)nc2c([nH]c3ccccc32)c1=O	-15	-1	19	2	-6	-16	·	·
COc1ccc(/C=N/n2cnc3c([nH]c4ccc(F)cc43)c2=O)cc1CSc1ccccn1	-13	9	94*	-3	53	-36	28	·
Cc1cc(OCC(=O)N2CCC(C(=O)O)CC2)c2c(C)c(C)c(=O)oc2c1	-10	1	-2	-2	3	-2	·	·
COC(=O)c1cc(Nc2cc(C)c3c(O)cccc3n2)cc(C(=O)OC)c1	45	6	24	6	6	15	·	·
C/C=C/c1cc(CN2CCN(c3ccccc3)CC2)c(O)c(OC)c1	22	0	82*	-4	5	0	45*	83*
O=C(COc1ccc(OCc2ccccc2)cc1)NN=C1CCCC1	12	19	-38	-3	-3	2	·	·
Cc1nn(-c2cccc(Cl)c2)c(Cl)c1/C=N/NC(=O)c1cccs1	30	-3	78*	8	15	1	54*	48*
CC(C)[C@@H](C(=O)N1CCNCC1)n1cc(CCO)nn1	-31	2	-5	4	-1	-22	·	·
COc1ccc(-c2c(-c3ccsc3)oc3ccc(N4CCOCC4)cc23)cn1	20	27	9	8	2	14	·	·
COc1cccc2sc(Nc3nnc(-c4ccc(F)cc4)o3)nc12	107*	88*	64*	117*	26	43	41*	67*
CCN1CCN(c2ccc(NC(=O)COc3ccc(Cl)cc3C)cc2)CC1	67	·	25	·	2	·	·	·
COc1ccc2c(c1)-c1c(ssc1=S)C(C)(C)N2S(=O)(=O)c1ccc(C)cc1	66	47	58*	-1	2	40	46*	61*
COc1cc(/C=N/n2c(C)nc3ccccc3c2=O)cc(OC)c1O	-8	1	7	7	3	-9	·	·
O=C(NCC1CCCO1)c1cc2c([nH]c3ccccc32)c(-c2cccc(Br)c2)n1 (stereo not drawn)	34	44	62*	-5	58	55*	36	63*
COc1cccc(OC)c1C(=O)Nc1ccc(S(=O)(=O)N2CCCCC2)cc1	8	-8	11	-8	-1	-5	·	·
C[C@@]12C(=O)Nc3cc(Cl)ccc3C(=O)N1[C@H]1c3cc(Br)ccc3OC[C@@H]1[C@@H]2c1ccccc1	-4	·	67*	·	23	·	72*	31
CC1=CC(C)C2(CO)COC(c3ccccc3O)C1C2C (stereo not drawn)	-15	-2	22	-14	-5	-4	·	·
SMILES	CSC inhib	SKKanGAS inh	Mdm2-MdmX inh	Calb FLC	Beta cell apopt	T cruzi repl	Mdm2 MdmX conf	FLuc counter
Cn1c2ccccc2c(=O)c2c(=O)n(C3CCCCC3)c(-c3ccco3)nc21	10	44	80*	-4	·	6	66*	90*
O=C(COc1ccccc1Cl)Nc1ccc(N2CCN(C(=O)c3ccccc3)CC2)cc1	13	3	30	-2	·	27	·	·
C=C(C)COc1ccc(-c2n[nH]c(C)c2-c2ccc(OC)cc2)c(O)c1	+	61*	61*	-3	29	0	49*	71*
Cc1nc2ccc(C(=O)N3c4ccccc4CC3C)cc2s1 (stereo not drawn)	-7	1	66*	116*	8	-4	58*	50*
CCCCC1(Cc2ccc([N+](=O)[O-])cc2)C(=O)N(c2ccccc2)N(c2ccccc2)C1=O	6	-27	97*	7	101*	18	97*	47*
COc1ccc2oc(=O)c(C(=O)OCc3ccccc3)cc2c1	-16	-8	16	6	-6	-17	·	·
CCN(Cc1ccccc1)S(=O)(=O)c1ccc(C(=O)N(CCCN(C)C)c2nc3cc(OC)ccc3s2)cc1	34	10	50*	-1	5	52	23	·
CC1c2ccccc2SC(CCCN(C)C)c2ccccc21 (stereo not drawn)	10	4	52*	-9	3	55*	3	·
CC(C)Cc1nc(SCC(=O)N2CCCCC2)c2c(=O)n(C)c(=O)n(C)c2n1	-4	-2	8	1	1	12	·	·
Cc1ccc(-n2c(SCc3ccc(C(=O)O)cc3)nnc2-c2ccncc2)cc1	1	6	-47	-1	-3	0	·	·
Cc1ccc(-c2nn(-c3ccccc3)cc2/C=C(\C#N)C(=O)NCc2ccccc2)cc1	8	2	75*	17	-2	-13	44*	85*
COc1ccc(C2C3=C(CC(C)(C)CC3=O)Oc3ncn(Cc4ccco4)c(=N)c32)cc1 (stereo not drawn)	11	-8	10	-1	4	34	·	·
COC(=O)Cc1[nH]c(=S)[nH]c1C(=O)OC	1	2	16	5	-3	-4	·	·
Cc1ccc(C(=O)c2cc([N+](=O)[O-])ccc2N2CCCCC2)cc1	56	0	53*	-2	10	-6	65*	96*
CC1(C)CC(=O)C2=C(C1)N1C(=C(C#N)C2c2ccc(Cl)cc2)N=C(N)c2ccccc21 (stereo not drawn)	23	24	56*	64	-4	44	0	·
CC(C)C(=O)Nc1ccccc1C(=O)OCC(=O)c1ccc2c(c1)OCCO2	0	-2	22	7	-4	14	·	·
CCc1ccc(NC(=O)COc2ccc(/C=C(/C#N)c3nc4ccccc4[nH]3)cc2OC)cc1	4	5	100*	10	·	5	81*	53*
